Laboratory results published in ChEMBL document CHEMBL1811802, “Synthesis and significant cytostatic activity of 7-hetaryl-7-deazaadenosines” (J Med Chem, 2011).
Activity calls are given as the source filed them. The calls are words filed in the database; no cut-off is given here.

Key:
[1] = system: BV-173; assay: Cytotoxicity against human BV173 cells after 3 days by MTT assay; assay type: functional, cell-based; details: BV-173, 72 h
[2] = system: DU-145; assay: Metabolic stability in human DU145 cells assessed as sodium ((2R,3S,4R,5R)-5-(4-amino-7H-pyrrolo[2,3-d]pyrimidin-7-yl)-3,4-dihydroxytetrahydrofuran-2-yl)methyl hydrogentriphosphate-NTP formation per million of cells at 10 uM after 24 hrs by LC/MS/MS analysis; assay type: ADME, cell-based; details: du-145, 24 h
Outline: (§1)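 Du145 seeded at 60% confluence in MEM/10% FBS; next day exposed to 10 μM compound for 6 or 24 h. Cells trypsinized, extracted in 70% MeOH, dried, resuspended in 1 mM ammonium phosphate pH 8.5. Nucleoside, NMP and NTP quantified by ion-pairing (dimethylhexylamine) LC/MS/MS against untreated-cell-extract standard curves; pmol per million cells.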

[3] = system: PC-3; assay: Cytotoxicity against human PC3 cells after 3 days by MTT assay; assay type: functional, cell-based; details: PC-3, 72 h
[4] = system: DU-145; assay: Metabolic stability in human DU145 cells assessed as sodium ((2R,3S,4R,5R)-5-(4-amino-7H-pyrrolo[2,3-d]pyrimidin-7-yl)-3,4-dihydroxytetrahydrofuran-2-yl)methyl hydrogenphosphate-NMP formation per million of cells at 10 uM after 24 hrs by LC/MS/MS analysis; assay type: ADME, cell-based; details: du-145, 24 h; outline: as §1
[5] = system: SK-N-AS; assay: Cytotoxicity against human SK-N-AS cells after 3 days by MTT assay; assay type: functional, cell-based; details: 72 h
[6] = system: HCT-15; assay: Cytostatic activity against human HCT15 cells after 5 days by SRB assay; assay type: functional; details: HCT-15, 120 h
Outline: (§2)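 Cells seeded per line density, overnight at 37 °C; day-zero plate TCA-fixed. 5-fold serial dilutions added, 5-day incubation; TCA fixation, 0.057% SRB in 1% acetic acid 30 min, dye dissolved in 10 mM Tris pH 10.5, A500. Growth relative to day-zero and untreated; GIC50 from sigmoidal dose–response fit; mean of two independent experiments.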

[7] = system: HPAC; assay: Cytotoxicity against human HPAC cells after 3 days by MTT assay; assay type: functional, cell-based; details: 72 h
[8] = Antitumor activity against mouse P388D1 cells xenografted in DBA/2 mouse assessed as increase of lifespan at 75 mg/kg, ip qd administered as 2 cycles on day 1 to 3 and day 8 to 10; assay type: functional; details: route intraperitoneal
Outline: (§3)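 P388D1 mouse leukemia cells, grown in RPMI with 10% FBS, were implanted ip at 10^5 cells per mouse on day 0 into female DBA/2 mice (18–22 g, SPF) and randomized 10 per group. Dosing was once daily ip in 50% PEG400/deionized water (pH 7.0) on days 1–3 and 8–10, with vehicle for controls. Deaths were recorded daily, and MST and %ILS were calculated.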

[9] = system: DU-145; assay: Cytostatic activity against human DU145 cells after 5 days by SRB assay; assay type: functional; details: DU-145, 120 h; outline: as §2
[10] = system: MDA-MB-231; assay: Cytotoxicity against human MDA-MB-231 cells after 3 days by MTT assay; assay type: functional, cell-based; details: MDA-MB-231, 72 h
[11] = system: NCI-H23; assay: Cytostatic activity against human NCI-H23 cells after 5 days by SRB assay; assay type: functional; details: NCI-H23, 120 h; outline: as §2
[12] = Cytotoxicity against human CEM-DNR-bulk cells after 3 days by MTT assay; assay type: functional, cell-based; details: 72 h
[13] = Cytotoxicity against human NCI-H146 cells after 3 days by MTT assay; assay type: functional, cell-based; details: NCI-H146, 72 h
[14] = target: Adenosine kinase (Homo sapiens, UniProt P55263); assay: Inhibition of human ADK using [3H]-adenosine by scintillation counting
Adenosine kinase, sequence (P55263 whole entry): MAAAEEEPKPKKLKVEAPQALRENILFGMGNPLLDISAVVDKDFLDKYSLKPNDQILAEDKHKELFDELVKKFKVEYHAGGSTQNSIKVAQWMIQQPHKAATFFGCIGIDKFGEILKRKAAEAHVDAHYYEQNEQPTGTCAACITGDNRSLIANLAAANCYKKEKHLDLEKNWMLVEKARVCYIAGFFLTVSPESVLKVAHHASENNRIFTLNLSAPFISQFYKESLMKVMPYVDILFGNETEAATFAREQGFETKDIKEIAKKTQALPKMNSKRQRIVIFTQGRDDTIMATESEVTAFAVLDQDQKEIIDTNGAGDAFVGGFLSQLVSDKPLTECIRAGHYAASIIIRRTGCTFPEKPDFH

[15] = Antitumor activity against mouse P388D1 cells xenografted in DBA/2 mouse assessed as increase of mean survival days at 35 mg/kg, ip qd administered as 2 cycles on day 1 to 3 and day 8 to 10; details: route intraperitoneal
[16] = system: C6; assay: Cytotoxicity against rat C6 cells after 3 days by MTT assay; assay type: functional, cell-based; details: C6, 72 h
[17] = system: PC-3; assay: Cytostatic activity against human PC3 cells after 5 days by SRB assay; assay type: functional; details: PC-3, 120 h; outline: as §2
[18] = system: CCRF-CEM; assay: Cell cycle arrest in human CCRF-CEM cells assessed as accumulation at G2/M phase at 5 time GI50 using propidium iodide staining by flow cytometry; assay type: functional, cell-based
Outline: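 CCRF-CEM seeded at 5 × 10^5 cells/ml, grown in RPMI 1640 with 10% FCS at 37 °C with 1× or 5× GIC50 of compound; vehicle controls harvested at same times. Cells ethanol-fixed, RNase-treated, stained with propidium iodide, flow cytometry at 488 nm; cell cycle phases scored.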

[19] = system: CCRF-CEM; assay: Inhibition of RNA synthesis in human CCRF-CEM cells assessed as BrU incorporation at 1 to 5 times GI50 after 1 hr by FACS analysis; assay type: functional, cell-based
Outline: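 CCRF-CEM cultured as for cell cycle (1× or 5× GIC50), pulsed with 1 mM 5-bromouridine 30 min. Paraformaldehyde/NP-40 fixation, anti-BrdU antibody cross-reacting with BrU, FITC secondary, propidium iodide/RNase counterstain, flow cytometry at 488 nm.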

[20] = system: DU-145; assay: Metabolic stability in human DU145 cells assessed as sodium ((2R,3S,4R,5R)-5-(4-amino-7H-pyrrolo[2,3-d]pyrimidin-7-yl)-3,4-dihydroxytetrahydrofuran-2-yl)methyl hydrogenphosphate-NMP formation per million of cells at 10 uM after 6 hrs by LC/MS/MS analysis; assay type: ADME, cell-based; details: du-145, 6 h; outline: as §1
[21] = system: K562; assay: Cytotoxicity against human paclitaxel resistant K562 cells after 3 days by MTT assay; assay type: functional, cell-based; details: K562, 72 h
[22] = system: CCRF-CEM; assay: Induction of apoptosis in human CCRF-CEM cells at 5 time GI50 after 4 to 8 hrs using propidium iodide staining by flow cytometry; assay type: functional, cell-based
Outline: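 CCRF-CEM at 5 × 10^5 cells/ml in RPMI 1640/10% FCS, 37 °C, exposed to 1× or 5× GIC50; vehicle controls in parallel. Ethanol-fixed, RNase-treated, propidium iodide stained, flow cytometry; apoptosis taken as % sub-G1 particles (logarithmic mode).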

[23] = system: DU-145; assay: Metabolic stability in human DU145 cells assessed as nucleoside formation per million of cells at 10 uM after 6 hrs by LC/MS/MS analysis; assay type: ADME, cell-based; details: du-145, 6 h; outline: as §1
[24] = Antitumor activity against mouse P388D1 cells xenografted in DBA/2 mouse assessed as increase of lifespan at 35 mg/kg, ip qd administered as 2 cycles on day 1 to 3 and day 8 to 10; details: route intraperitoneal
[25] = Cytotoxicity against human MES-SA cells after 3 days by MTT assay; assay type: functional, cell-based; details: 72 h
[26] = system: EL4; assay: Cytotoxicity against mouse EL4 cells after 3 days by MTT assay; assay type: functional, cell-based; details: EL4, 72 h
[27] = Cytostatic activity against human Hs578 cells after 5 days by SRB assay; assay type: functional; details: Hs578, 120 h; outline: as §2
[28] = system: DU-145; assay: Metabolic stability in human DU145 cells assessed as nucleoside formation per million of cells at 10 uM after 24 hrs by LC/MS/MS analysis; assay type: ADME, cell-based; details: du-145, 24 h; outline: as §1
[29] = system: SK-MEL-2; assay: Cytotoxicity against human SK-MEL-2 cells after 3 days by MTT assay; assay type: functional, cell-based; details: SK-MEL-2, 72 h
[30] = Antitumor activity against mouse P388D1 cells xenografted in DBA/2 mouse assessed as increase of mean survival days at 75 mg/kg, ip qd administered as 2 cycles on day 1 to 3 and day 8 to 10; assay type: functional; details: route intraperitoneal; outline: as §3

Q: With `Nc1ncnc2c1c(-c1cccs1)cn2[C@@H]1O[C@H](CO)[C@@H](O)[C@H]1O` as the compound, how does the IC50 [1] read?
A: The IC50 was 105 nM.

Q: What about the Stability [2] of the same compound?
A: The Stability was 1.96 pmol.

Q: And the IC50 [3]?
A: The IC50 was 8730 nM.

Q: What about the Stability [4] of the same compound?
A: Its Stability is 64 pmol.

Q: And the IC50 [5]?
A: The IC50 was > 10000 nM.

Q: What about the GI50 [6] of the same compound?
A: Its GI50 is 11 nM.

Q: What about the IC50 [7] of the same compound?
A: The IC50 was 70 nM.

Q: What about the Activity [8] of the same compound?
A: The Activity was 29%.

Q: What about the GI50 [9] of the same compound?
A: Its GI50 is 133 nM.

Q: And the IC50 [10]?
A: Its IC50 is 26 nM.

Q: And the GI50 [11]?
A: The GI50 was 3.7 nM.

Q: And the IC50 [12]?
A: The IC50 was 91 nM.

Q: And the IC50 [13]?
A: The IC50 was > 10000 nM.

Q: And the IC50 [14]?
A: The IC50 was > 5000 nM.

Q: What about the MSD [15] of the same compound?
A: The MSD was 15 days.

Q: And the IC50 [16]?
A: Its IC50 is 4540 nM.

Q: And the GI50 [17]?
A: The GI50 was 1620 nM.

Q: What about the Activity [18] of the same compound?
A: Its Activity is “Active”.

Q: And the inhibition [19]?
A: Its inhibition is “Active”.

Q: What about the Stability [20] of the same compound?
A: Its Stability is 5.04 pmol.

Q: And the IC50 [21]?
A: The IC50 was 47 nM.

Q: And the Activity [22]?
A: The Activity was “Active”.

Q: What about the Stability [23] of the same compound?
A: The Stability was 4.66 pmol.

Q: What about the Activity [24] of the same compound?
A: Its Activity is 28%.

Q: What about the IC50 [25] of the same compound?
A: The IC50 was 232 nM.

Q: And the IC50 [26]?
A: Its IC50 is 9300 nM.

Q: What about the GI50 [27] of the same compound?
A: The GI50 was 12 nM.

Q: And the Stability [28]?
A: Its Stability is 30.4 pmol.

Q: What about the IC50 [29] of the same compound?
A: The IC50 was 1980 nM.

Q: What about the MSD [30] of the same compound?
A: The MSD was 15.1 days.
